Experimental data as given in the RNAGym collection of RNA variant scans (doi:10.1126/science.aae0568).
Fewer inactive variants are shown than the library holds.

B1: tRNA (parent)
chain: GUUCCGUUGGCGUAAUGGUAACGCGUCUCCCUCCUAAGGAGAAGACUGCGGGUUCGAGUCCCGUACGGAACG

Variants of: B1
Assay: yeast fitness relative to wild type (ratio to wild type); higher = fitter; tRNA-Arg(CCU), competitive growth, 37 C, YPD
How it was run: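 For this measurement, the tRNA-Arg(CCU) gene was varied by chemical synthesis at a 3% per-site mutation rate across 69 sites, and each variant was placed at the native genomic locus in Saccharomyces cerevisiae. The pooled strains went through a 24-hour competition in YPD at 37°C in six parallel replicates, with amplicons from start and end populations read by 100-nucleotide paired-end sequencing. Darwinian fitness relative to wild type followed from the change in each genotype's frequency. Genotypes needed ≥ 100 starting reads, and estimates < 0.5 were set to 0.5.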

Point of comparison: C30U A40U, yeast fitness 0.965. Against it:
- C30U U35A A37G G38C U47A — lower, ≤ 0.5
- C30U C34G C46U C55U G67C — lower, ≤ 0.5
- C30U G67A — lower, 0.921
- C30U G67C — lower, 0.864
- C31A C34G A43C U47C C61U — lower, ≤ 0.5
- C30G G52C A69C — lower, ≤ 0.5
- C30U A42G C62A — lower, ≤ 0.5
- C30U A40G — lower, 0.914
- C30U A40C — lower, 0.792
- C30U C60G G67A — lower, ≤ 0.5
- C30U C31U — higher, 1.02
- C31A G48A A69C — lower, 0.678
- C30U U32C — lower, 0.924
- C30U G44A C60G — lower, ≤ 0.5
- C30U C46A — higher, 0.982
- C30U C46U — higher, 0.966
- C30U C46G — lower, 0.874
- C31A C33G A42C G48A U54A A69C — lower, ≤ 0.5
- C31A A70C — lower, 0.783
- C31A A70G — lower, 0.811
- C31A A70U — lower, 0.927
- C31G A36C C62G — lower, ≤ 0.5
- C31A C33G A36U — lower, 0.676
- C30U A37G — lower, 0.656
- C30U A37C — lower, 0.729
- C31A C61G G68C — lower, ≤ 0.5
- C30U U47C A65G — lower, ≤ 0.5
- C31A A42G A43G G68C — lower, 0.52
- C30U G38C C61U — lower, 0.542
- C30U C61U G63C — lower, ≤ 0.5
- C30G U64C — lower, 0.626
- C30U U32G A36G A37U U47A — lower, 0.559
- C31A A57G C61U — lower, ≤ 0.5
- C31A A37C C46U — lower, ≤ 0.5
- C31A A37U G63A G67C — lower, ≤ 0.5
- C30U G56A G67C — lower, 0.603
- C31G A36C A42G G52A — lower, ≤ 0.5
- C31A C62G G68C — lower, ≤ 0.5
- C31A C33A C55G A57U C66U G67A — lower, ≤ 0.5
- C30U C31U C60G — lower, ≤ 0.5
- C30G U59A — lower, 0.595
- C30G U59C — lower, 0.537
- C30U C33A A43G — lower, ≤ 0.5
- C30U C49G U54A — lower, ≤ 0.5
- C31A U47C G67A — lower, 0.544
- C30U G51C G58A — lower, ≤ 0.5
- C31A G52C A57G — lower, ≤ 0.5
- C30U A37U G52A C61G — lower, ≤ 0.5
- C31A G38C — lower, 0.749
- C30U C46A G50A — lower, 0.632
- C30G G58A G68A — lower, 0.705
- C31A G39A — lower, 0.777
- C31A C61G G67C A70G — lower, ≤ 0.5
- C30U U35A — lower, 0.63
- C30G G63A A70U — lower, ≤ 0.5
- C31G A36C C46G G51C — lower, 0.597
- C30U G50A G68A — lower, ≤ 0.5
- C30U U47C — lower, 0.835
- C30G U35A C46U G51A G56A — lower, ≤ 0.5
- C31A G48C U54C C61A A70G — lower, ≤ 0.5
- C30U A57G A65U — lower, 0.667
- C30U A43C G58A — higher, 0.99
- C30U G58A C61G — lower, ≤ 0.5
- C30U G44C A65U — lower, ≤ 0.5
- C31A C61G G63A — lower, ≤ 0.5
- C30U C49U A70C — lower, 0.543
- C30U C34U A37U U59C C66U — lower, 0.565
- C30U G38C G58A C61A — lower, ≤ 0.5
- C30U A57G C60G — lower, ≤ 0.5
- C30U C34G A57G — lower, 0.569
- C31A A42C C46G — lower, 0.959
- C31A A36U — lower, 0.705
- C30U A42G C60G C62G A65G — lower, ≤ 0.5
- C30U A40G C55U U64C — lower, 0.646
- C31A A40C — lower, 0.775
- C30U C49U — lower, 0.862
- C31A G63A — lower, 0.676
- C31A G63C — lower, 0.62
- C30U A40U C49A G56A A57U — lower, ≤ 0.5
- C30U A42G — lower, 0.8
- C30U A42C — lower, 0.755
- C30U A42U — lower, 0.879
- C31A A43C C62U — higher, 0.998
- C30U U35C A43C G67U — lower, ≤ 0.5
- C30U C49A G52A C61G A70U — lower, ≤ 0.5
- C30U C33U A43G — lower, 0.569
- C31A C46A A65U — lower, ≤ 0.5
- C30U C34U G44C — lower, ≤ 0.5
- C31A C33U C49U — lower, ≤ 0.5
- C31A C62G G63A C66G A69G — lower, ≤ 0.5
- C31A A57G G68A — lower, ≤ 0.5
- C30U U35C G51U C61U — lower, ≤ 0.5
- C31A C61A — lower, ≤ 0.5
- C31A C61U — lower, 0.845
- C31A C61G — lower, 0.812
- C30G G56A — lower, 0.75
- C30U A36U A57G — lower, ≤ 0.5
- C31A U35A A36U U47C C55U — lower, 0.518
- C31A C34G A42G A45U — lower, ≤ 0.5
- C30U C33A G41C A42U — lower, ≤ 0.5
- C30U G39A C61G C62G — lower, ≤ 0.5
- C30U A40C A42C G68U — lower, ≤ 0.5
- C31A U47C A69U — lower, ≤ 0.5
- C30G G63C — lower, ≤ 0.5
- C30G G63A — lower, 0.641
- C31G A36C C49U U54G A65U — lower, ≤ 0.5
- C30U G38A G52A — lower, 0.621
- C30U C66A — lower, 0.765
- C30U C66G — lower, 0.617
- C30G U54G — lower, ≤ 0.5
- C30G U54C — lower, 0.568
- C30U A36C A69U — lower, ≤ 0.5
- C31A G50C A70G — lower, ≤ 0.5
- C30U A43U C55A — lower, ≤ 0.5
- C30U A37C C46U — lower, 0.666
- C30U C31A U54G — lower, 0.549
- C30U G38C A40G — lower, 0.569
- C31A G39A C46U — lower, ≤ 0.5
- C31A A65U C66A — lower, ≤ 0.5
- C30U A36G A37G — lower, 0.548
- C30U G38A C61U — lower, 0.692
- C31A A37G C49U C55U A57G — lower, ≤ 0.5
- C31A G48C — lower, 0.661
- C31A G48A — lower, 0.764
- C30U U54A A70U — lower, 0.572
- C30U U54A A70G — lower, 0.518
- C30U A42G G52C — lower, ≤ 0.5
- C30G U47C G63A G67A — lower, ≤ 0.5
- C30U C31G C66U — lower, 0.512
- C30U A37G G39A — lower, 0.552
- C31A G58C — lower, 0.894
- C30U G48C — lower, 0.872
- C30U C34A — lower, 0.806
- C30U C34U — lower, 0.715
- C30U U64C — lower, 0.902
- C31A C66U — lower, 0.788
- C30U C33A G50C C55G — lower, ≤ 0.5
- C30U G68A A69C — lower, 0.544
- C31A C33G A36U C66U — lower, ≤ 0.5
- C30G G56A A57U — lower, ≤ 0.5
- C31A C49U C61U — lower, 0.663
- C30U U32A U54A — lower, 0.536
- C31A C60A — lower, 0.629
- C30U U32A A36U A37U C61A — lower, ≤ 0.5
- C30U G39C U64C — lower, 0.528
- C30U G68A — lower, 0.744
- C30U G68U — lower, 0.923
- C30U A37C G38A — lower, ≤ 0.5
- C30G U59C A65U — lower, 0.528
- C31A U59C — lower, 0.767
- C31A G68C — lower, 0.648
- C31A G68A — lower, 0.694
- C30U G44C G51A C61U — lower, ≤ 0.5
- C30U C34U G51C C55U — lower, ≤ 0.5
- C30U A43C G52A C66U — lower, ≤ 0.5
- C30U C55G G58C — lower, 0.526
- C31A A42C C46G G67A — lower, 0.625
- C30U U47A A57G G67C — lower, ≤ 0.5
- C30G U53C — lower, 0.632
- C30U C31U A45C C49U U53G — lower, ≤ 0.5
- C31A G50A — lower, 0.791
- C30U G38A C60G — lower, 0.537
- C30U A37G A70C — lower, 0.59
- C30U G52A G68C — lower, ≤ 0.5
- C30U C34G U59C — lower, ≤ 0.5
- C30U C55U C66U — lower, 0.531
